Assay results from different studies.
Each line is one published result; the experiments were not run side by side.
Target: Ankyrin repeat and protein kinase domain-containing protein 1 (ANKK1, Homo sapiens, UniProt Q8NFD2)
Residues used in one study (Q8NFD2 1-765): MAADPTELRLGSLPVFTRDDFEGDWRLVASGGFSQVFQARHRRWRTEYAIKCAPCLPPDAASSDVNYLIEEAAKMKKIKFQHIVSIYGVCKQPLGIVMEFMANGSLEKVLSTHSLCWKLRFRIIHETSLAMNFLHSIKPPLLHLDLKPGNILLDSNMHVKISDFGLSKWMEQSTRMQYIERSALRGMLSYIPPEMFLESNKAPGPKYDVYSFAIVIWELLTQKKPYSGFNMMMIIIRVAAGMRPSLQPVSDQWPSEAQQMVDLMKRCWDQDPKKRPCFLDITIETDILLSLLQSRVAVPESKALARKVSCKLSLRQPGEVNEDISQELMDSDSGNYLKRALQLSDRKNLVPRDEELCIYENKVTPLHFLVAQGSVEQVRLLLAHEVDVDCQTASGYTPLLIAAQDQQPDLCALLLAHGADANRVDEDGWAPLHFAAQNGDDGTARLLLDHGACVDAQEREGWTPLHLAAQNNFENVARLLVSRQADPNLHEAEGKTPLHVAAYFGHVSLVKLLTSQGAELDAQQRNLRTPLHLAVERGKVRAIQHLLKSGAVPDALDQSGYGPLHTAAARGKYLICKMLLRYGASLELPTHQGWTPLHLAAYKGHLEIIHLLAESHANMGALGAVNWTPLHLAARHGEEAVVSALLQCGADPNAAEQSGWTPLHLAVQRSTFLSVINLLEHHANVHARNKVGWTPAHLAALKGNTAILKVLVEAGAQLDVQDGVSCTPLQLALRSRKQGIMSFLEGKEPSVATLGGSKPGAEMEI

| SMILES | observed | technique | tested at | remaining binding |
| --- | --- | --- | --- | --- |
| O=C(NCC1CCOCC1)c1n[nH]cc1NC(=O)c1c(F)cccc1F | binding | competition with immobilised ligand | 1 µM | 66% |
| COc1ccc2cc(OCC3(C(=O)O)CN(C(=O)c4ccc(F)cc4)C3)ccc2c1 | cell-free assay | competition with immobilised ligand | 1 µM | 86% |
| CN(c1nccc(-c2cnn3ncccc23)n1)C1CC1 | binding | – | 1 µM | 100% |
| O=C(N1CCS(=O)(=O)CC1)N1C[C@H](c2ccc(OC(F)(F)F)cc2)C[C@H](c2nc(C3CC3)no2)C1 | cell-free assay | competition with immobilised ligand | 1 µM | 100% |
| O=C(c1ccc(Nc2ncc(Cl)c(-c3cc4ccccc4s3)n2)cc1)N1CCC(N2CCCC2)CC1 | binding | competition with immobilised ligand | 1 µM | 62% |
| CN(C)c1ncc(F)c(-c2cnn3ncccc23)n1 | binding | – | 1 µM | 69% |
| O=C(NCCCC1CCCCC1)c1ccc(CNC(=O)c2cnn(-c3ccccc3)c2C(F)(F)F)cc1 | cell-free assay | competition with immobilised ligand | 0.1 µM | 100% |
| c1cncc(-c2cccc(Nc3nccc(NC4CCCCC4)n3)c2)c1 | binding | competition with immobilised ligand | 10 µM | 47% |
| CN(CCCC(F)(F)F)c1nccc(-c2cnn3ncccc23)n1 | binding | – | 1 µM | 95% |
| COc1cnc(Nc2cccc(S(N)(=O)=O)c2)nc1N1CCN(c2ccccc2)CC1 | binding | competition with immobilised ligand | 1 µM | 97% |
| Cc1cnc(Nc2ccc(C(=O)N3CCC(N4CCCC4)CC3)cc2)nc1-c1cc2ccccc2s1 | binding | competition with immobilised ligand | 1 µM | 62% |
| CCC(=O)N[C@@H]1CC[C@H](C(=O)N(C)c2ccc(-c3nc4ccccc4o3)cc2)C1 | cell-free assay | competition with immobilised ligand | 1 µM | 100% |
| COc1ccnn2ncc(-c3ccnc(N(C)C)n3)c12 | binding | – | 1 µM | 78% |
| CC1=C(C#N)C(c2ccc3c(c2)c(NC(=O)c2ccccc2C)nn3C)C(C#N)=C(C)N1 | cell-free assay | competition with immobilised ligand | 1 µM | 92% |
| FC(F)(F)Oc1cccc(-c2cnc3ccc(-c4ccncc4)nn23)c1 | cell-free assay | competition with immobilised ligand | 5 µM | 70% |
| O=C(NCCCN1CCOCC1)c1ccc(Nc2ncc(Cl)c(-c3ccc(Cl)s3)n2)cc1 | binding | competition with immobilised ligand | 1 µM | 77% |
| C[C@@H]1CCN(c2nccc(-c3cnn4ncccc34)n2)C1 | binding | – | 1 µM | 81% |
| CNC(=O)[C@@H]1CC[C@@H](n2c(-c3ccc4cnccc4c3)nc3ccc(C(=O)NCc4cccc(C(N)=O)c4)cc32)C1 | binding | competition with immobilised ligand | 1 µM | 100% |
| O=C(O)[C@H]1[C@H](Cn2nnc3ccccc3c2=O)CC[C@@H]1C(=O)c1ccc(OCCC2CCOCC2)cc1 | cell-free assay | competition with immobilised ligand | 1 µM | 100% |
| N[C@@H]1CCN(c2nccc(-c3cnn4ncccc34)n2)C1 | binding | – | 1 µM | 100% |
